Data reported in the RNAGym collection of RNA variant scans (doi:10.1126/science.aae0568).
Fewer inactive variants are shown than the library holds.

B1: tRNA (parent)
chain: GUUCCGUUGGCGUAAUGGUAACGCGUCUCCCUCCUAAGGAGAAGACUGCGGGUUCGAGUCCCGUACGGAACG

Variants of: B1
Experiment: yeast fitness relative to wild type (ratio to wild type); higher = fitter; tRNA-Arg(CCU), competitive growth, 37 C, YPD
How it was run: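 Genotype frequency changes were the basis for Darwinian fitness relative to wild type. The frequencies came from 100-nucleotide paired-end sequencing of gene amplicons from the start population and each end population of pooled yeast strains with tRNA-Arg(CCU) gene variants at the native locus. Competition ran in YPD at 37°C for 24 hours in six replicates, genotypes needed ≥ 100 starting reads, and estimates < 0.5 were set to 0.5.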

Compared with GUUCCGUUGGCGUAAUGGUAACGGGUCUCCCUCCUAAGGAGAAGACAGCGGGUUGGAGUCCCGUACGGAACG [C24G U47A C55G], GUUCCGUUGGCGUAAUGGUAACGGGUCUCCCUCCUAAGGAGAAGACCGCGGGUUCGAGUCCCGUACGGAACG [C24G U47C] is lower in yeast fitness: 0.847 for the first, 0.688 for the second.

GUUCCGUUGGCGUAAUGGUAACGGGUCUCCCUCCUAAGGAGAAGACCGCGGGUUCGAGUCCCGUACGCACCG [C24G U47C G68C A70C] and GUUCCGUUGGCGUAAUGGUAACGGGUCUCCCUCCUAAGGAGAAGACCGCGGGGACGACUCCCGUACGGAACG [C24G U47C U53G U54A G58C] cannot be ordered by yeast fitness: at most 0.5 for the first, at most 0.5 for the second.

Compared with GUUCCGUUGGCGUAAUGGUAACGGGUCUCCCUCCUAAGGAGAAGACGGCGGGUUCGAGUCCCGUACGGAACG [C24G U47G], GUUCCGUUGGCGUAAUGGUAACGGGUCUCCCUCCUAAGGAGAAGACGGCGGGCUCGAGUCCCGUACGGAACG [C24G U47G U53C] is higher in yeast fitness: at most 0.5 for the first, 0.713 for the second.

Compared with GUUCCGUUGGCGUAAUGGUAACGGGUCUCCCUCCUAAGGAGAAGACUGCGGGAUCGAGUCCCGUACGGAACG [C24G U53A], GUUCCGUUGGCGUAAUGGUAACGGGUCUCCCUCCUAAGGAGAAGACUGCGGGAUGGAGUCCCGUACGGAACG [C24G U53A C55G] is lower in yeast fitness: 0.533 for the first, at most 0.5 for the second.

Going from GUUCCGUUGGCGUAAUGGUAACGGGUCUCCCUCCUAAGGAGAAGACUGCGGGGUCGAGUACCGUACGGAACG [C24G U53G C60A] to GUUCCGUUGGCGUAAUGGUAACGGGUCUCCCUCCUAAGGAGAAGACUGCGGGGACGACUCCCGUACGGAACG [C24G U53G U54A G58C], the yeast fitness rises from at most 0.5 to 0.552.

First: GUUCCGUUGGCGUAAUGGUAACGGGUCUCCCUCCUAAGGAGAAGACUGCGGGUACGAGUCCCGUUUGGAACG [C24G U54A A65U C66U]
Second: GUUCCGUUGGCGUAAUGGUAACGGGUCUCCCUCCUAAGGAGAAGACUGCGGGUUCGAGCCCCGUACGGAACG [C24G U59C]
The yeast fitness of the first is lower: at most 0.5 for the first, 0.65 for the second.

Compared with GUUCCGUUGGCGUAAUGGUAACGGGUCUCCCUCCUAAGGAGAAGACUGCGGGUUCGAGUCCCGAACGGAACG [C24G U64A], GUUCCGUUGGCGUAAUGGUAACGGGUCUCCCUCCUAAGGAGAAGACUGCGGGUUCGAGUCCCGCACGGAACG [C24G U64C] is lower in yeast fitness: 0.631 for the first, 0.567 for the second.

Going from GUUCCGUUGGCGUAAUGGUAACGUGUCUCCCUCCUAAGGAGAAGACUGCGGGUUCGAGUCCCGUACGGAACG [C24U] to GUUCCGUUGGCGUAAUGGUAACGUGUCUCCCUCCUCAGGAGAAGACUGCGGGUUCGAGUCCCGUACGGAACG [C24U A36C], the yeast fitness falls from 0.983 to 0.716.

First: GUUCCGUUGGCGUAAUGGUAACGUGUCUCCCUCCUCAGGAGAUGACUGCGGGUUCGAGUCCCGUACGGAACG [C24U A36C A43U]
Second: GUUCCGUUGGCGUAAUGGUAACGUGUCUCCCUCCUCAGGAGAUGACUGCGGGUUCGAGUCCCGUACGGUACG [C24U A36C A43U A69U]
The yeast fitness of the first is higher: 0.578 for the first, 0.517 for the second.

Compared with GUUCCGUUGGCGUAAUGGUAACGUGUCUCCCUCCUCAGGAGAAGACUGCGGGCUCGAGUCCCGUACGGAACG [C24U A36C U53C], GUUCCGUUGGCGUAAUGGUAACGUGUCUCCCUCCUGAGGAGAAGACUGCGGGUUCGAGUCCCGUACGGAACG [C24U A36G] is higher in yeast fitness: at most 0.5 for the first, 0.88 for the second.

Compared with GUUCCGUUGGCGUAAUGGUAACGUGUCUCCCUCCUGAGGAGAAGACUGCGGGUUCGAGUCACGUACGGAACG [C24U A36G C61A], GUUCCGUUGGCGUAAUGGUAACGUGUCUCCCUCCUGAGGAGAAGACUGCGGGUUCGAGUCUCGUACGGAACG [C24U A36G C61U] is higher in yeast fitness: at most 0.5 for the first, 0.655 for the second.

Going from GUUCCGUUGGCGUAAUGGUAACGUGUCUCCCUCCUUAGGAGAAGACUGCGGGUUCGAGUCCCGUACGGAACG [C24U A36U] to GUUCCGUUGGCGUAAUGGUAACGUGUCUCCCUCCUUGGGCGAAGACUGCGGGUUCGAGUCCCGUACGGAACG [C24U A36U A37G A40C], the yeast fitness falls from 0.592 to at most 0.5.

GUUCCGUUGGCGUAAUGGUAACGUGUCUCCCUCCUUAGGAGAAGACUGCGGGUUCGAGUACCGUACGGAACG [C24U A36U C60A] and GUUCCGUUGGCGUAAUGGUAACGUGUCUCCCUCCUACGGGGAAGACUGCGGGUACGAGUCCCGUACGGAACG [C24U A37C A40G U54A] cannot be ordered by yeast fitness: at most 0.5 for the first, at most 0.5 for the second.

Compared with GUUCCGUUGGCGUAAUGGUAACGUGUCUCCCUCCUACGCAGAGGACUGCGGGUUCGAGUCCCGUACGGAACG [C24U A37C G39C A43G], GUUCCGUUGGCGUAAUGGUAACGUGUCUCCCUCCUACGGAGAAGACUGCGGGUUCGAAUCCCGUACGGAACG [C24U A37C G58A] is higher in yeast fitness: at most 0.5 for the first, 0.513 for the second.

First: GUUCCGUUGGCGUAAUGGUAACGUGUCUCCCUCCUAGGGAGAGGACUGCGGGUUCGAGUCCCGUACGGAUCG [C24U A37G A43G A70U]
Second: GUUCCGUUGGCGUAAUGGUAACGUGUCUCCCUCCUAGGGAGAAGUCUGCGGGUUCGAGUCCCGUACGGAACG [C24U A37G A45U]
The yeast fitness of the first is lower: at most 0.5 for the first, 0.562 for the second.

GUUCCGUUGGCGUAAUGGUAACGUGUCUCCCUCCUAGGGAGAAGACUGGGGGUUCGAGUCCCGUACGGAACG [C24U A37G C49G] and GUUCCGUUGGCGUAAUGGUAACGUGUCUCCCUCCUAGGAAGAAGACUCCGGGUUCGAGUCCCGUACGGCACG [C24U A37G G39A G48C A69C] cannot be ordered by yeast fitness: at most 0.5 for the first, at most 0.5 for the second.

Going from GUUCCGUUGGCGUAAUGGUAACGUGUCUCCCUCCUAGGAAGAAGACUCCGGGUUCGAGUCCCGUACGUAACG [C24U A37G G39A G48C G68U] to GUUCCGUUGGCGUAAUGGUAACGUGUCUCCCUCCUAGGGAGAAGACUGCGGGUUCGAGUCCCCUAUGGAACG [C24U A37G G63C C66U], the yeast fitness rises from at most 0.5 to 0.581.

GUUCCGUUGGCGUAAUGGUAACGUGUCUCCCUCCUAUGGAGAAGACUGCGGGUUCGAGUCCCGUUCGGCACG [C24U A37U A65U A69C] and GUUCCGUUGGCGUAAUGGUAACGUGUCUCCCUCCUAUGGAGAAGAAUGCGGGUUCGAGUCCCGUACGGAUCG [C24U A37U C46A A70U] cannot be ordered by yeast fitness: at most 0.5 for the first, at most 0.5 for the second.

Variant GUUCCGUUGGCGUAAUGGUAACGUGUCUCCCUCCUAUGGACAAGACUGCGGGUUCGAGUCCCGUACGGACCG [C24U A37U G41C A70C] has a yeast fitness of at most 0.5.
